Reference: ChEMBL document CHEMBL5252534, “Discovery of a Noncovalent, Mutant-Selective Epidermal Growth Factor Receptor Inhibitor” (J Med Chem, 2016)
Values after ≈ are worked out from the molar mass of the structure shown. Active and inactive are the calls of the source. The rule behind the calls is not given here.

Key:
[1] = biological target: Epidermal growth factor receptor (Homo sapiens, UniProt P00533); assay: Inhibition of EGFR autophosphorylation in human NCI-H292 cells harboring harboring wild type EGFR preincubated for 60 mins followed by EGF stimulation and measured after 8 mins by SULFO-TAG based electrochemiluminescent assay; type: cell-based
[2] = biological target: Epidermal growth factor receptor (Homo sapiens, UniProt P00533, 746-750DEL); type: cell-based, PC-9
Chain of Epidermal growth factor receptor (Homo sapiens, UniProt P00533, 746-750DEL) (P00533 whole entry, looked up, stated change not applied): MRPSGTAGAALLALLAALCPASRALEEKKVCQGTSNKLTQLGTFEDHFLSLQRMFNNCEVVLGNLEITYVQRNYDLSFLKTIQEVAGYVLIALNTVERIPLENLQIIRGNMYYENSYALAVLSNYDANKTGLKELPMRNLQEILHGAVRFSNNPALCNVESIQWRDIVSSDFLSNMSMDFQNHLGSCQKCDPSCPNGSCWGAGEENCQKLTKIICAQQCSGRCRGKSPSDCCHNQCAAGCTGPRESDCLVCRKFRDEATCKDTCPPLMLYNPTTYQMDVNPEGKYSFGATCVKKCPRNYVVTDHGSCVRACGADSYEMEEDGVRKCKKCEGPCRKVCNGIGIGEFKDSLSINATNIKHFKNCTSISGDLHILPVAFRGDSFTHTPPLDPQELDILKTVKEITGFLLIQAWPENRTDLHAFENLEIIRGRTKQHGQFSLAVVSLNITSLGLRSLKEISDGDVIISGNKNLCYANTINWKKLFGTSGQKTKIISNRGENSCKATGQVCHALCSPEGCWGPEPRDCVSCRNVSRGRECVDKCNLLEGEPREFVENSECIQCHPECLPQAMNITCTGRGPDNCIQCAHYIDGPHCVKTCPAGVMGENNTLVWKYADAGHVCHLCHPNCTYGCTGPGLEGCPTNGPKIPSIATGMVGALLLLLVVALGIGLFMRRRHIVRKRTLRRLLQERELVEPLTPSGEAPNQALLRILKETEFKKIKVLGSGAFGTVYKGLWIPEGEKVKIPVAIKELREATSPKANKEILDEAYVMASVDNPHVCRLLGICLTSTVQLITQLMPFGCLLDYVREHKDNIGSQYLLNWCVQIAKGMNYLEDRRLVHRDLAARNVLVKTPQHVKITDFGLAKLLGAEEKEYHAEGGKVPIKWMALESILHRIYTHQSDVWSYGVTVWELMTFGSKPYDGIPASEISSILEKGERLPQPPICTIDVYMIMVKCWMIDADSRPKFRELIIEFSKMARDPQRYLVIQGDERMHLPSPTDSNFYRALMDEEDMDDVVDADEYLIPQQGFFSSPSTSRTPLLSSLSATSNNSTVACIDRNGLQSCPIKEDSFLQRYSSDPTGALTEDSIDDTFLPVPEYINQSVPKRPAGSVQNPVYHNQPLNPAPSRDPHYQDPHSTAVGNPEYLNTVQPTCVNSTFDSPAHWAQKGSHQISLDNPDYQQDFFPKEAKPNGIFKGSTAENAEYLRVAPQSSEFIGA

[3] = biological target: Epidermal growth factor receptor (Homo sapiens, UniProt P00533, 746-750DEL/T790M); type: cell-based, PC-9/ER1
Chain of Epidermal growth factor receptor (Homo sapiens, UniProt P00533, 746-750DEL/T790M) (P00533 whole entry, looked up, stated change not applied): as above

[4] = biological target: Epidermal growth factor receptor (Homo sapiens, UniProt P00533, L858R/T790M); type: cell-based, NCI-H1975
Chain of Epidermal growth factor receptor (Homo sapiens, UniProt P00533, L858R/T790M) (P00533 25-1210 T790M/L858R limits assumed): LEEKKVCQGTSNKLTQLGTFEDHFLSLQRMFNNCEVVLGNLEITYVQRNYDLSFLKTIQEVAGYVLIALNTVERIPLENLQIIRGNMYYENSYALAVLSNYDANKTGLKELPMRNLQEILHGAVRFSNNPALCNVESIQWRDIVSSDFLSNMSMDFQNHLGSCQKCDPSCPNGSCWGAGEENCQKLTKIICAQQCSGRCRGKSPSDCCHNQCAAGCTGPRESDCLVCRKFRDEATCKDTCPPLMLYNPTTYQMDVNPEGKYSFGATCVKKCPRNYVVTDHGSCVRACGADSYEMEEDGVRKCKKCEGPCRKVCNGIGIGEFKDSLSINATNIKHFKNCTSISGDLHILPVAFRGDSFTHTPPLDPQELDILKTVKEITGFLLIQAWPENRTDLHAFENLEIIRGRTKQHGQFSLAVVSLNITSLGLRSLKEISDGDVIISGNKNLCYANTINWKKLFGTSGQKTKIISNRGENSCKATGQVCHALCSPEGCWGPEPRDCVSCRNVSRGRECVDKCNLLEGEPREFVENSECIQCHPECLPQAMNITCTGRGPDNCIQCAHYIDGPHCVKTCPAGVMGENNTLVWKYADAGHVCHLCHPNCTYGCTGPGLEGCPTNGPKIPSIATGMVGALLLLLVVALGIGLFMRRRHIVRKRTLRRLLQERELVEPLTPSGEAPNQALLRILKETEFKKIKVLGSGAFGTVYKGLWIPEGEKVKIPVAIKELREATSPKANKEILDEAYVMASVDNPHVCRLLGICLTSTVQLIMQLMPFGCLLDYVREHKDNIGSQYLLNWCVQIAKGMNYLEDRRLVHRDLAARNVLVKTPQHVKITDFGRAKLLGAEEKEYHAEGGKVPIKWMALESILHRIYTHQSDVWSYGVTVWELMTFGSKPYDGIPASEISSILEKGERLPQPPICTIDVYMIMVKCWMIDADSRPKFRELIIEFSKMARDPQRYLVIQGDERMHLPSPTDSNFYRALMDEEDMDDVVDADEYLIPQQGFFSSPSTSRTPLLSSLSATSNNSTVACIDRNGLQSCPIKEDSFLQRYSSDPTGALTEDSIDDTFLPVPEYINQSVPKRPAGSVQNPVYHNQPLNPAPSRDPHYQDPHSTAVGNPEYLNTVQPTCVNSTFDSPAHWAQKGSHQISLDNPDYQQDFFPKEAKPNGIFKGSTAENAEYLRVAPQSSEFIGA

[5] = Aqueous kinetic solubility of compound in PBS buffer at pH 7.4 at 100 uM incubated for 24 hrs by LC/CLND analysis; type: physicochemical; conditions: read-out: Kinetic_solubility
Summary of the method: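 Kinetic aqueous solubility measured at pH 7.4.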

[6] = Apparent permeability across apical to basolateral side in dog MDCK cells; type: ADME, cell-based, Canis lupus familiaris
[7] = Clearance in human hepatocyte; type: ADME, cell-based; conditions: hepatocytes
Summary of the method: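 Cryopreserved human hepatocytes used; intrinsic clearance converted to predicted hepatic clearance as (Q × Clint)/(Q + Clint) using liver blood flow Q.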

[8] = Clearance in human liver microsomes; type: ADME, Microsome
Summary of the method: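 Incubation with human liver microsomes; intrinsic clearance scaled to predicted hepatic clearance as Clhep = (Q × Clint)/(Q + Clint), where Q is liver blood flow.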

[9] = test system: NCI-H1975; assay: Antiproliferative activity against human NCI-H1975 cells harboring harboring EGFR L858R/T790M double mutant assessed as reduction in cell viability; type: functional, cell-based
[10] = test system: PC-9; assay: Antiproliferative activity against human PC-9 cells harboring harboring EGFR del (746 to 750) mutant assessed as reduction in cell viability; type: functional, cell-based
[11] = Clearance in mouse plasma at 5 mg/kg,iv; type: ADME, organism-based
Summary of the method: (§1)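 Single intravenous dose as a solution in 10/35/55 ethanol/PEG/water (mouse 5 mg kg−1; dog 1 mg kg−1); plasma clearance and steady-state volume of distribution derived from the plasma profile.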

[12] = Volume of distribution at steady state in mouse at 5 mg/kg,iv; type: ADME, organism-based; conditions: in vivo, read-out: Vdss; summary of the method: as §1
[13] = Clearance in dog plasma at 1 mg/kg,iv; type: ADME, organism-based, Canis lupus familiaris; summary of the method: as §1
[14] = Volume of distribution at steady state in dog at 1 mg/kg,iv; type: ADME, organism-based, Canis lupus familiaris; conditions: in vivo, read-out: Vdss; summary of the method: as §1
[15] = Oral bioavailability in mouse at 25 mg/kg; type: ADME, organism-based; conditions: in vivo
Summary of the method: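 Mouse dosed orally at 25 mg kg−1 as a solution in corn oil; bioavailability compared against the iv arm (5 mg kg−1 in ethanol/PEG/water).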

[16] = Oral bioavailability in dog at 2 mg/kg; type: ADME, organism-based, Canis lupus familiaris; conditions: in vivo
Summary of the method: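 Dog dosed orally at 2 mg kg−1 as a suspension in MCT; bioavailability compared against iv dosing at 1 mg kg−1 in ethanol/PEG/water.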

[17] = test system: Plasma; assay: Time during which free plasma concentration exceeds IC50 for inhibition of human EGFR T790M/L858R double mutant autophosphorylation in human NCI-H1975 cells xenografted in SCID mouse at 50 mg/kg, po
[18] = test system: Plasma; assay: Time during which free plasma concentration exceeds IC50 for inhibition of human EGFR T790M/L858R double mutant autophosphorylation in human NCI-H1975 cells xenografted in SCID mouse at 100 mg/kg, po
[19] = test system: Epidermal growth factor receptor (Homo sapiens), P00533 [L858R,T790M]; assay: In vivo inhibition of EGFR L858R/T790M double mutant in SCID mouse xenografted with human NCI-H1975 cells assessed as reduction in EGFR L858R/T790M double mutant phosphorylation at Y1068 residue at 50 mg/kg, po and measured after 8 hrs by MSD assay; type: functional, organism-based
Chain of Epidermal growth factor receptor (Homo sapiens), P00533 [L858R,T790M] (P00533 whole entry T790M/L858R, looked up): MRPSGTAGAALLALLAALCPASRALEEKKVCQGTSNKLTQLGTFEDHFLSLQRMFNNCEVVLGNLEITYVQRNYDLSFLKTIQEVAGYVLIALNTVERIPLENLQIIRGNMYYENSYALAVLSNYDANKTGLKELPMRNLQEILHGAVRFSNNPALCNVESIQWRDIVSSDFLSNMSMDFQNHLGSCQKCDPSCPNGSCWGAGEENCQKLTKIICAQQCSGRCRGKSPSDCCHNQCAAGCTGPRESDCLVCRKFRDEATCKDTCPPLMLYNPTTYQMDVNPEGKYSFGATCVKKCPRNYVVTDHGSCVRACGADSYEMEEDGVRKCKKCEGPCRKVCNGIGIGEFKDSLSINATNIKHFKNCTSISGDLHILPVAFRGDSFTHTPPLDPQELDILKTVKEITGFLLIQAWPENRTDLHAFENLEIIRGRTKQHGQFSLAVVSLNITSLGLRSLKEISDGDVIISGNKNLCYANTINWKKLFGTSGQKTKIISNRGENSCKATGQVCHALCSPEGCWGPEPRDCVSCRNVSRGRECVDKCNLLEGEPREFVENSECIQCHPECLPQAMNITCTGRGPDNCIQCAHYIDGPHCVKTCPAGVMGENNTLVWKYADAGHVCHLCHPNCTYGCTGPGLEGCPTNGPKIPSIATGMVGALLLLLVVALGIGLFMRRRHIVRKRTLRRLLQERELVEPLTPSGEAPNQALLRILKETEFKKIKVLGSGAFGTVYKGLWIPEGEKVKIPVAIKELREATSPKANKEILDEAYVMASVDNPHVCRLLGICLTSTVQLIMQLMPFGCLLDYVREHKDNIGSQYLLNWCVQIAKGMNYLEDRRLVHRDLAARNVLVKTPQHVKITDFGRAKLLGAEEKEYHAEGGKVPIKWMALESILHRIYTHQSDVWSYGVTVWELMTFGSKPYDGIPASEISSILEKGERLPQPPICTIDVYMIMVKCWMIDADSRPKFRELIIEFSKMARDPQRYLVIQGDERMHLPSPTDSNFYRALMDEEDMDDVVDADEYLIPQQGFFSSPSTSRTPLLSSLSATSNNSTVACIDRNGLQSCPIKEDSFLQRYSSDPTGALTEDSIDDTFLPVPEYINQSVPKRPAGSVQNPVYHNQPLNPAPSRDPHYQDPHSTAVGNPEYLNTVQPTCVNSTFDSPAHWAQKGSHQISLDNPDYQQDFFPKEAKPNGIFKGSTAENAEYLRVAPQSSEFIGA
Summary of the method: (§2)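 H1975 tumor-bearing mice given a single oral dose of 50 or 100 mg/kg; tumors collected at set times; phospho-EGFR, ERK and AKT measured by MSD immunoassay; four animals per group, individual animals plotted.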

[20] = test system: Epidermal growth factor receptor (Homo sapiens), P00533 [L858R,T790M]; assay: In vivo inhibition of EGFR L858R/T790M double mutant in SCID mouse xenografted with human NCI-H1975 cells assessed as reduction in ERK1/2 phosphorylation at 50 mg/kg, po and measured after 8 hrs by MSD assay; type: functional, organism-based; summary of the method: as §2
[21] = test system: Epidermal growth factor receptor (Homo sapiens), P00533 [L858R,T790M]; assay: In vivo inhibition of EGFR L858R/T790M double mutant in SCID mouse xenografted with human NCI-H1975 cells assessed as reduction in AKT phosphorylation at S473 residue at 50 mg/kg, po and measured after 8 hrs by MSD assay; type: functional, organism-based; summary of the method: as §2
[22] = test system: Epidermal growth factor receptor (Homo sapiens), P00533 [L858R,T790M]; assay: In vivo inhibition of EGFR L858R/T790M double mutant in SCID mouse xenografted with human NCI-H1975 cells assessed as reduction in EGFR L858R/T790M double mutant phosphorylation at Y1068 residue at 100 mg/kg, po and measured after 16 hrs by MSD assay; type: functional, organism-based; summary of the method: as §2
[23] = test system: Epidermal growth factor receptor (Homo sapiens), P00533 [L858R,T790M]; assay: In vivo inhibition of EGFR L858R/T790M double mutant in SCID mouse xenografted with human NCI-H1975 cells assessed as reduction in ERK1/2 phosphorylation at 100 mg/kg, po and measured after 16 hrs by MSD assay; type: functional, organism-based; summary of the method: as §2
[24] = test system: Epidermal growth factor receptor (Homo sapiens), P00533 [L858R,T790M]; assay: In vivo inhibition of EGFR L858R/T790M double mutant in SCID mouse xenografted with human NCI-H1975 cells assessed as reduction in AKT phosphorylation at S473 residue at 100 mg/kg, po and measured after 16 hrs by MSD assay; type: functional, organism-based; summary of the method: as §2
[25] = Fraction unbound in SCID mouse plasma at 50 to 100 mg/kg,po and measured upto 16 hrs by LC-MS assay; type: ADME, organism-based; conditions: in vivo, dose 50-100 mg/kg

`CC[C@H](C)n1nc(N2CC(C(C)(C)O)C2)c2cnc(Nc3ccnc(-c4cnn(S(=O)(=O)C5CC5)c4)n3)cc21` showed an IC50 [1] of 0.218 µM, an IC50 [2] of 0.033 µM and an IC50 [3] of 0.008 µM. The IC50 [4] was 0.027 µM, the solubility kinetic at 24 h, 100 µM [5] was 2 µM (≈ 1.1 µg/mL) and the Papp A→B [6] was 89 nm/s. The CLhep predicted [7] was 0.162 L/h/kg, the CLhep predicted [8] was 0.228 L/h/kg and the IC50 [9] was 0.361 µM. For the same molecule, the IC50 [10] was 0.151 µM, the clearance [11] was 6.24 L/h/kg and the Vd [12] was 3.4 L/kg. The clearance [13] was 0.78 L/h/kg, the Vd [14] was 6.9 L/kg and the bioavailability [15] was 19%. For the same molecule, the bioavailability [16] was 30%, the “T>IC50” value [17] was 8 h and the “T>IC50” value [18] was 16 h. For the same molecule, the inhibition [19] was “Active”, the inhibition [20] was “Active” and the inhibition [21] was “Active”. For the same molecule, the inhibition [22] was “Active”, the inhibition [23] was “Active” and the inhibition [24] was “Active”. For the same molecule, the Fu [25] was 0.009.
